Test results: ChEMBL document CHEMBL4373718, “Germacrane Sesquiterpenoids as a New Type of Anticardiac Fibrosis Agent Targeting Transforming Growth Factor β Type I Receptor” (J Med Chem, 2019)
Active and inactive are the calls of the source. The rule behind the calls is not given here.

What was measured:
[1] = target: T1, TGF-beta receptor type-1 (Rattus norvegicus) (UniProt P80204); assay: Inhibition of TGFbeta1 receptor in TGFbeta1-stimulated Sprague-Dawley rat cardiac fibroblasts assessed as reduction in fibronectin expression measured after 12 hrs by Western blot analysis
T1 sequence (whole entry): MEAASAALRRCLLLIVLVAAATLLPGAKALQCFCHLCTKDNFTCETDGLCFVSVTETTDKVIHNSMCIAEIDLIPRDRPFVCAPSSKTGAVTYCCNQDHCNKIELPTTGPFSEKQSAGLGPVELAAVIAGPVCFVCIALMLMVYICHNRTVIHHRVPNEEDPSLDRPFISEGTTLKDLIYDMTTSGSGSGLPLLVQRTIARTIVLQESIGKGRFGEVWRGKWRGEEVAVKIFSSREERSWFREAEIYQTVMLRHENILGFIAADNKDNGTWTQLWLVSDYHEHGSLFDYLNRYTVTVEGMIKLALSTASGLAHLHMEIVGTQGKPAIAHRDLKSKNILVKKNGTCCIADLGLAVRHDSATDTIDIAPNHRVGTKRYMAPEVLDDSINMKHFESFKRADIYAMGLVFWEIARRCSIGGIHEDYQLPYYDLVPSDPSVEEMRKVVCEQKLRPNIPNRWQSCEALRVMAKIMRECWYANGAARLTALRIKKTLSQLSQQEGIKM
How it was run: (§1)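 Primary rat cardiac fibroblasts (passages 2–4, 3×10^5 per well) treated with compound plus 10 ng/mL TGFβ1 for 12 h; tested at 2.5, 5 and 10 µM. Lysates run on 10% SDS-PAGE (30 µg protein), probed for FN, α-SMA and collagen I/III, and quantified by densitometry against GAPDH. N=3 independent experiments.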

[2] = tested on: Rattus norvegicus; assay: Antifibrotic activity in abdominal aortic constriction Sprague-Dawley rat model of cardiac fibrosis assessed as down regulation of fibronectin expression in heart at 5 mg/kg, ip administered once daily for 4 weeks measured post-last dose by Western blot analysis; type: functional, organism-based
How it was run: (§2)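 AAC rats dosed ip daily for 4 weeks, n=8 per group. Hearts homogenized in lysis buffer with protease and phosphatase inhibitors and spun at 12,000 rpm for 30 min at 4 °C. Nuclear and cytoplasmic fractions prepared with a kit. Protein measured by BCA; 30 µg run on 10% SDS-PAGE, transferred to PVDF and immunoblotted; bands quantified by densitometry.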

[3] = target: T1, TGF-beta receptor type-1 (Rattus norvegicus); assay: Inhibition of TGFbeta1 receptor in TGFbeta1-stimulated Sprague-Dawley rat cardiac fibroblasts assessed as reduction in collagen 3 expression measured after 12 hrs by Western blot analysis; how it was run: as §1
[4] = tested on: Rattus norvegicus; assay: Antifibrotic activity in abdominal aortic constriction Sprague-Dawley rat model of cardiac fibrosis assessed as ejection fraction at 5 mg/kg, ip administered once daily for 4 weeks measured post-last dose by echocardiography (reference value: 79.59 +/- 3.13%); type: functional
[5] = target: T1, TGF-beta receptor type-1 (Rattus norvegicus); assay: Inhibition of TGFbeta1 receptor in TGFbeta1-stimulated Sprague-Dawley rat cardiac fibroblasts assessed as reduction in fibronectin expression at 50 uM measured after 12 hrs by Western blot analysis
How it was run: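 Screen in primary rat cardiac fibroblasts: compounds at 50 µM or 10 µM given with 10 ng/mL TGFβ1 for 12 h. FN measured by Western blot with GAPDH loading control and densitometry. N=3 independent experiments.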

[6] = tested on: Rattus norvegicus; assay: Antifibrotic activity in abdominal aortic constriction Sprague-Dawley rat model of cardiac fibrosis assessed as systolic left ventricular internal diameter at 5 mg/kg, ip administered once daily for 4 weeks measured post-last dose by echocardiography (reference value: 3.99 +/- 0.41 mm); type: functional
[7] = target: T1, TGF-beta receptor type-1 (Rattus norvegicus); assay: Inhibition of TGFbeta1 receptor in TGFbeta1-stimulated Sprague-Dawley rat cardiac fibroblasts assessed as reduction in collagen 1 mRNA expression at 2.5 to 10 uM measured after 12 hrs by qRT-PCR analysis
How it was run: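 Primary rat cardiac fibroblasts (3×10^5 per well) treated with compound plus 10 ng/mL TGFβ1 for 12 h. Total RNA extracted and target transcripts measured by SYBR Green qRT-PCR, normalized to GAPDH.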

[8] = target: T1, TGF-beta receptor type-1 (Rattus norvegicus); assay: Inhibition of TGFbeta1 receptor in TGFbeta1-stimulated Sprague-Dawley rat cardiac fibroblasts assessed as reduction in Smad3 nuclear translocation at 10 uM measured after 5 mins by Western blot analysis
How it was run: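 Primary rat cardiac fibroblasts treated with 10 µM compound plus 10 ng/mL TGFβ1 for 5 min. Nuclear and cytosolic fractions separated with a kit and Smad2/Smad3 measured by Western blot.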

[9] = target: TGF-beta receptor type-2 (Homo sapiens) (UniProt P37173); assay: Inhibition of recombinant human N-terminal GST-tagged TGFbeta2 receptor (190 to end residues) expressed in baculovirus infected Sf9 insect cells up to 100 uM using MBP as substrate measured after 2 hrs by ADP-Glo assay
TGF-beta receptor type-2 (Homo sapiens), sequence (P37173 whole entry): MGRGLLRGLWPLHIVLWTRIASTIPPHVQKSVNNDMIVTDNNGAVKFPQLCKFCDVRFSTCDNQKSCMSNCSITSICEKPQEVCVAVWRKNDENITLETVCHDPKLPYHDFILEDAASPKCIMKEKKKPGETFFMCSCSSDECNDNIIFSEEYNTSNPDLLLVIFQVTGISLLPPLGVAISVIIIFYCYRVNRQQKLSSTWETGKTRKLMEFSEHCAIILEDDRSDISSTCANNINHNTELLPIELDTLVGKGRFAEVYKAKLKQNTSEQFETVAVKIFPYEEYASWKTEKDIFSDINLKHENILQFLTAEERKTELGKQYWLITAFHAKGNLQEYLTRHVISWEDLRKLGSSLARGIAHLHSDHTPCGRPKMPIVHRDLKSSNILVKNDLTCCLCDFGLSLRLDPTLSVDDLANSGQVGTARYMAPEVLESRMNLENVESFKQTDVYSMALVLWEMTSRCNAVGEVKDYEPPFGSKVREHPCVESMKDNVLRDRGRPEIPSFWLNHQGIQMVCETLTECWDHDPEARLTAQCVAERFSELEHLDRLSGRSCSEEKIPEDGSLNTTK
How it was run: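 Recombinant human TβRII produced in Sf9 cells. Compound serially diluted from DMSO and incubated with enzyme, 50 µM ATP and 0.1 g/L MBP for 2 h at room temperature. Kinase activity read as ADP generated.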

[10] = target: T1, TGF-beta receptor type-1 (Rattus norvegicus); assay: Inhibition of TGFbeta1 receptor in TGFbeta1-stimulated Sprague-Dawley rat cardiac fibroblasts assessed as reduction in Smad2 nuclear translocation at 10 uM measured after 5 mins by DAPI staining-based laser confocal microscopic analysis
How it was run: (§3)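 Primary rat cardiac fibroblasts treated with 10 µM compound plus 10 ng/mL TGFβ1 for 5 min. Fixed in 4% PFA, permeabilized with 0.1% Triton X-100, blocked with goat serum. Stained with anti-Smad2 or anti-Smad3 overnight at 4 °C, then Alexa 594 secondary and DAPI nuclear stain. Imaged by confocal microscopy.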

[11] = tested on: Rattus norvegicus; assay: Antifibrotic activity in abdominal aortic constriction Sprague-Dawley rat model of cardiac fibrosis assessed as decrease in heart collagen level at 5 mg/kg, ip administered once daily for 4 weeks measured post-last dose by Masson's trichrome staining-based histological analysis relative to control; type: functional; design: scale not given: the % may be the effect or the level left
How it was run: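 Male SD rats (200–250 g) with abdominal aortic constriction (suture tied over a 21-G probe above the renal arteries), under pentobarbital 30 mg/kg ip. Dosed ip daily for 4 weeks. Vehicle was saline with 0.5% DMSO and 5% Kolliphor HS 15. Groups: sham, AAC, AAC+nifedipine 10 mg/kg, n=8 each. Formalin-fixed paraffin sections 4 µm thick; FN and α-SMA by immunohistochemistry, collagen by Masson's trichrome; stained area measured.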

[12] = target: T1, TGF-beta receptor type-1 (Rattus norvegicus); assay: Inhibition of TGFbeta1 receptor in TGFbeta1-stimulated Sprague-Dawley rat cardiac fibroblasts assessed as reduction in Smad3 nuclear translocation at 10 uM measured after 5 mins by DAPI staining-based laser confocal microscopic analysis; how it was run: as §3
[13] = tested on: Rattus norvegicus; assay: Antifibrotic activity in abdominal aortic constriction Sprague-Dawley rat model of cardiac fibrosis assessed as diastolic left ventricular posterior wall thickness at 5 mg/kg, ip administered once daily for 4 weeks measured post-last dose by echocardiography (reference value: 2.33 +/- 0.31 mm); type: functional
[14] = Effect on total Smad3 expression in TGFbeta1-stimulated Sprague-Dawley rat cardiac fibroblasts at 10 uM measured after 5 to 30 mins by Western blot analysis; type: ADME
[15] = tested on: Rattus norvegicus; assay: Antifibrotic activity in abdominal aortic constriction Sprague-Dawley rat model of cardiac fibrosis assessed as down regulation of alpha-SMA expression in heart at 5 mg/kg, ip administered once daily for 4 weeks measured post-last dose by Western blot analysis; type: functional, organism-based; how it was run: as §2

With `C=C(C)[C@@H]1C/C=C(\C)C(=O)CCC2=C[C@@H]1OC2=O` the inhibition [1] was “Dose-dependent effect”, the Activity [2] was “Active” and the inhibition [3] was “Dose-dependent effect”. For the same molecule, the Activity [4] was 71.38%, the “fibronectin reduction (active/not active)” value [5] was “Active” and the Activity [6] was 4.74 mm. For the same molecule, the inhibition [7] was “Active”, the inhibition [8] was “Active” and the inhibition [9] was “inactive”. The inhibition [10] was “Active”, the Activity [11] was 65.6% and the inhibition [12] was “Active”. The Activity [13] was 2 mm, the Activity [14] was “Non-Toxic” and the Activity [15] was “Active”.
